Laboratory results taken from ChEMBL document CHEMBL1153805, “Phenylethanoid glycosides from Lantana fucata with in vitro anti-inflammatory activity” (J Nat Prod, 2009).

How the values were obtained:
J774.A1 [1] = experiment: Antiinflammatory activity in mouse J774A1 cells assessed as inhibition of LPS-induced NO release at 100 ug/ml after 24 hrs treated 1 hr before LPS challenge relative to LPS; format: functional
In short: (§1)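 J774A.1 cells (5.0 × 10⁴/well) adhered 2 h at 37 °C, 5% CO₂. Compounds added 1 h before and simultaneously with E. coli LPS (6 × 10³ U/mL) to induce iNOS. Nitrite accumulated in medium was measured 24 h after LPS with Griess reagent against a sodium nitrite standard curve made in culture medium. Expressed as % inhibition versus LPS-only cells. L-NAME (1 µM) was the reference.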

J774.A1 [2] = experiment: Antiinflammatory activity in mouse J774A1 cells assessed as inhibition of LPS-induced NO release at 10 ug/ml after 24 hrs treated 1 hr before LPS challenge relative to LPS; format: functional; in short: as §1
J774.A1 [3] = experiment: Antiinflammatory activity in mouse J774A1 cells assessed as inhibition of LPS-induced NO release at 1 ug/ml after 24 hrs treated 1 hr before LPS challenge relative to LPS; format: functional; in short: as §1
[4] = Antiproliferative activity against mouse J774A1 cells assessed as cell viability at 100 ug/ml after 72 hrs by MTT assay relative to LPS; format: cell-based, J774.A1
In short: (§2)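 J774A.1 cells (3.5 × 10⁴/well) adhered 2 h at 37 °C, 5% CO₂. Medium was renewed, then serial dilutions of compound were added for 72 h. MTT was added for a further 3 h, formazan was dissolved in 50% DMF/20% SDS (pH 4.5), and OD was read at 620 nm. % dead cells = 100 − (OD treated/OD control) × 100. A cell-free control tested for MTT interference.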

[5] = Antiproliferative activity against mouse J774A1 cells assessed as cell viability at 10 ug/ml after 72 hrs by MTT assay relative to LPS; format: cell-based, J774.A1; in short: as §2
[6] = Antiproliferative activity against mouse J774A1 cells assessed as cell viability at 1 ug/ml after 72 hrs by MTT assay relative to LPS; format: cell-based, J774.A1; in short: as §2
J774.A1 [7] = experiment: Antiinflammatory activity in mouse J774A1 cells assessed as inhibition of LPS-induced NO release at 1 uM after 24 hrs treated 1 hr before LPS challenge relative to LPS; format: functional
In short: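 J774A.1 murine macrophages plated at 5.0 × 10⁴ cells/well, adhered 2 h at 37 °C in 5% CO₂. Compounds (1-100 µg/mL) added 1 h before and simultaneously with E. coli LPS (6 × 10³ U/mL) to induce iNOS. After 24 h, nitrite in medium measured by Griess reagent against a sodium nitrite standard curve made in culture medium. Expressed as % inhibition versus LPS alone.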

For `C[C@@H]1O[C@@H](O[C@H]2[C@H](OCCc3ccc(O)c(O)c3)O[C@H](CO)[C@@H](OC(=O)/C=C/c3ccc(O)c(O)c3)[C@@H]2O)[C@H](O)[C@H](O)[C@H]1O` [PARVIFLOROSIDE A], the inhibition at 100 µg/mL (J774.A1 [1]) was 88.5%, the inhibition at 10 µg/mL (J774.A1 [2]) was 9% and the inhibition at 1 µg/mL (J774.A1 [3]) was 3.8%. The viability at 72 h, 100 ug/ml [4] was 96.9%, the viability at 72 h, 10 ug/ml [5] was 95.9% and the viability at 72 h, 1 ug/ml [6] was 96.7%.

Molecule `Sc1ncnc2nc[nH]c12` [MERCAPTOPURINE ANHYDROUS] has a viability at 72 h, 100 ug/ml [4] of 31.8%, a viability at 72 h, 10 ug/ml [5] of 38% and a viability at 72 h, 1 ug/ml [6] of 44.1%.

Work on `COC(=O)[C@@H](N)CCCNC(=N)N[N+](=O)[O-]` [L-NAME] yielded an inhibition at 1 µM (J774.A1 [7]) of 46.6%.

For `O=C(/C=C/c1ccc(O)c(O)c1)O[C@H]1[C@H](O)[C@@H](O[C@@H]2OC[C@](O)(CO)[C@H]2O)[C@H](OCCc2ccc(O)c(O)c2)O[C@@H]1CO` [FUCATOSIDE A], the inhibition at 100 µg/mL (J774.A1 [1]) was 52.5%, the inhibition at 10 µg/mL (J774.A1 [2]) was 11.2% and the inhibition at 1 µg/mL (J774.A1 [3]) was 13.3%. It also gave a viability at 72 h, 100 ug/ml [4] of 95%, a viability at 72 h, 10 ug/ml [5] of 95.9% and a viability at 72 h, 1 ug/ml [6] of 97.3%.

For `O=C(/C=C/c1ccc(O)c(O)c1)O[C@H]1[C@H](O[C@@H]2OC[C@](O)(CO)[C@H]2O)[C@@H](O[C@@H]2OC[C@@H](O)[C@H](O)[C@H]2O)[C@H](OCCc2ccc(O)c(O)c2)O[C@@H]1CO` [FUCATOSIDE B], the inhibition at 100 µg/mL (J774.A1 [1]) was 81.4%, the inhibition at 10 µg/mL (J774.A1 [2]) was 16.4% and the inhibition at 1 µg/mL (J774.A1 [3]) was 13.7%. It also gave a viability at 72 h, 100 ug/ml [4] of 94.4%, a viability at 72 h, 10 ug/ml [5] of 96.1% and a viability at 72 h, 1 ug/ml [6] of 97.5%.

Work on `O=C(/C=C/c1ccc(O)c(O)c1)O[C@H]1[C@H](O[C@@H]2OC[C@@](O)(CO)[C@H]2O)[C@@H](O[C@@H]2OC[C@@](O)(CO)[C@H]2O)[C@H](OCCc2ccc(O)c(O)c2)O[C@@H]1CO` [FUCATOSIDE C] yielded an inhibition at 100 µg/mL (J774.A1 [1]) of 93.7%, an inhibition at 10 µg/mL (J774.A1 [2]) of 31.8% and an inhibition at 1 µg/mL (J774.A1 [3]) of 4.4%. The viability at 72 h, 100 ug/ml [4] was 94.3%, the viability at 72 h, 10 ug/ml [5] was 96.8% and the viability at 72 h, 1 ug/ml [6] was 96.4%.
